Results published in ChEMBL document CHEMBL4840361, “Phytochemical Profiling and Biological Testing of the Constituents of the Australian Plant Haemodorum brevisepalum” (2021).
Calls of active or inactive are those of the source. The calls are words filed in the database; no cut-off is given here.

Assays:
Cryptococcus neoformans = assay: Antifungal activity against Cryptococcus neoformans var. grubii H99 ATCC 208821 assessed as fungal growth inhibition at 32 ug/ml measured after 3 days by resazurine dye based assay; type: functional, organism-based; details: dose 32.0 µg/ml, time 3.0 day
Outline: (§1)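 Screened through CO-ADD at 32 µg/mL against a panel of five bacteria and two fungi. Run in duplicate (n=2) on different plates. Activity was called when inhibition exceeded 80% with a Z-score above 2.5 in either replicate.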

Escherichia coli = assay: Antibacterial activity against Escherichia coli ATCC 25922 assessed as bacterial growth inhibition at 32 ug/ml measured after 18 hrs by resazurine dye based assay; type: functional, organism-based; details: dose 32.0 µg/ml; outline: as §1
Haemonchus contortus [1] = assay: Anthelmintic activity against third stage larvae of Haemonchus contortus assessed as inhibition of xL3 larval motility at 20 uM measured after 72 hrs; type: functional, organism-based
Outline: (§2)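 Exsheathed third-stage larvae (xL3s) of Haemonchus contortus, screened at 20 µM in 96-well plates holding 300 xL3s per well; testing was done at the University of Melbourne.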

Haemonchus contortus [2] = assay: Anthelmintic activity against third stage larvae of Haemonchus contortus assessed as inhibition of larval development at 20 uM measured after 7 days by microscopic analysis; type: functional, organism-based; details: time 7.0 day; outline: as §2
Candida albicans = assay: Antifungal activity against Candida albicans ATCC 90028 assessed as fungal growth inhibition at 32 ug/ml measured after 3 days by resazurine dye based assay relative to control; type: functional; details: ATCC 90028, 72 h, time 3 day; outline: as §1
Staphylococcus aureus = assay: Antibacterial activity against Staphylococcus aureus MRSA ATCC 43300 assessed as bacterial growth inhibition at 32 ug/ml measured after 18 hrs by resazurine dye based assay relative to control; type: functional; outline: as §1

COC(=O)c1ccc(-c2ccccc2)c2c1C(=O)C=C(OC)C2=O
Activity (Cryptococcus neoformans): inactive
Activity (Escherichia coli): inactive

COC1=Cc2cc(OC)c(O[C@@H]3O[C@H](CO)[C@@H](O)[C@H](O)[C@H]3O[C@@H]3O[C@H](COC(=O)/C=C/c4ccc(O)c(O)c4)[C@@H](O)[C@H](O)[C@H]3O)c3c(-c4ccccc4)ccc(c23)C1=O
Activity (Cryptococcus neoformans): inactive
Activity (Escherichia coli): inactive
Activity (Haemonchus contortus [1]): inactive
Activity (Haemonchus contortus [2]): inactive

O=C1C=Cc2cc(O[C@@H]3O[C@H](CO)[C@@H](O)[C@H](O)[C@H]3O)cc3c(-c4ccc(O)cc4)ccc1c23
Activity (Cryptococcus neoformans): inactive
Activity (Escherichia coli): inactive
inhibition at 32 µg/mL (Candida albicans): 29.6%
Activity (Haemonchus contortus [1]): inactive
Activity (Haemonchus contortus [2]): inactive

O=C1OC(O)c2cc(O)c(O[C@@H]3O[C@H](CO)[C@@H](O)[C@H](O)[C@H]3O)c3c(-c4ccccc4)ccc1c23 (mixture of isomers)
Activity (Cryptococcus neoformans): inactive
Activity (Escherichia coli): inactive
Activity (Haemonchus contortus [1]): inactive
Activity (Haemonchus contortus [2]): inactive

O=C1OCc2cc(O)c(O[C@@H]3O[C@H](CO)[C@@H](O)[C@H](O)[C@H]3O)c3c(-c4ccccc4)ccc1c23
Activity (Cryptococcus neoformans): inactive
Activity (Escherichia coli): inactive
Activity (Haemonchus contortus [1]): inactive
Activity (Haemonchus contortus [2]): inactive

O=c1c(O[C@@H]2O[C@H](CO[C@@H]3O[C@H](CO)[C@@H](O)[C@H](O)[C@H]3O)[C@@H](O)[C@H](O)[C@H]2O)c(-c2ccc(O)c(O)c2)oc2cc(O)cc(O)c12
Activity (Cryptococcus neoformans): inactive
Activity (Escherichia coli): inactive

O=C1C(O)=Cc2cc(O[C@@H]3O[C@H](CO[C@@H]4O[C@H](CO)[C@@H](O)[C@H](O)[C@H]4O)[C@@H](O)[C@H](O)[C@H]3O)cc3c(-c4ccc(O)c(O)c4)ccc1c23
Activity (Cryptococcus neoformans): inactive
Activity (Escherichia coli): inactive
Activity (Haemonchus contortus [1]): inactive
Activity (Haemonchus contortus [2]): inactive

O=C1OC(C(=O)O)c2cc(O)c(O[C@H]3O[C@@H](CO)[C@H](O)[C@@H](O)[C@@H]3O)c3c(-c4ccccc4)ccc1c23 (mixture of isomers)
Activity (Cryptococcus neoformans): inactive
Activity (Escherichia coli): inactive

COc1cc2ccc(=O)c3cc(O[C@@H]4O[C@H](CO)[C@@H](O)[C@H](O)[C@H]4O)c4c5ccccc5oc1c4c23
Activity (Cryptococcus neoformans): inactive
inhibition at 32 µg/mL (Staphylococcus aureus): 8.1%
Activity (Escherichia coli): inactive

O=C1C=Cc2cc(O)c(O[C@@H]3O[C@H](CO)[C@@H](O)[C@H](O)[C@H]3O)c3cc(-c4ccccc4O)cc1c23
Activity (Cryptococcus neoformans): inactive
Activity (Escherichia coli): inactive
inhibition at 32 µg/mL (Candida albicans): 38.7%
Activity (Haemonchus contortus [1]): inactive
Activity (Haemonchus contortus [2]): inactive

CC(=O)OC[C@@H]1O[C@H](Oc2c(OC(C)=O)cc3c4c(ccc(-c5ccccc5)c24)C(=O)OC3)[C@@H](OC(C)=O)[C@H](OC(C)=O)[C@H]1OC(C)=O
Activity (Cryptococcus neoformans): inactive
Activity (Escherichia coli): inactive

O=C1C(O)=Cc2ccc(O[C@@H]3O[C@H](CO)[C@@H](O)[C@H](O)[C@H]3O)c3cc(-c4ccccc4O)cc1c23
Activity (Cryptococcus neoformans): inactive
Activity (Escherichia coli): inactive
Activity (Haemonchus contortus [1]): inactive
Activity (Haemonchus contortus [2]): inactive

COc1cc2ccc(=O)c3ccc4c5ccccc5oc1c4c23
Activity (Cryptococcus neoformans): inactive
inhibition at 32 µg/mL (Staphylococcus aureus): 58.4%
Activity (Escherichia coli): inactive

O=c1c(O[C@@H]2O[C@H](CO)[C@@H](O)[C@H](O)[C@H]2O)c(-c2ccc(O)c(O)c2)oc2cc(O)cc(O)c12
Activity (Cryptococcus neoformans): inactive
Activity (Escherichia coli): inactive
